ChEMBL document CHEMBL4229344 (Eur J Med Chem, 2018)
The source made the active and inactive calls. The rule behind the calls is not given here.

Legend:
[1] = molecular target: Calcium/calmodulin-dependent protein kinase type II subunit alpha (Homo sapiens) (UniProt Q9UQM7); assay: Binding affinity to wild-type human partial length CAMK2A (M1 to K328 residues) expressed in bacterial expression system assessed as residual binding level at 1 uM by Kinomescan method relative to control
Procedure, shortened: (§1)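 Kinome-wide competition binding screen against a panel of 468 purified kinases/mutants, with the test compound at a single concentration of 1 μM. Read-out is the relative binding activity of each kinase in the presence of compound.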

NCI-H1703 [2] = assay: Induction of apoptosis in human NCI-H1703 cells assessed as cleaved PARP expression level after 72 hrs in presence of PDGF-AA by Western blot analysis; type: functional, cell-based
Procedure, shortened: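 Cells exposed to compound or DMSO for the stated periods, then lysed and immunoblotted for PARP and caspase-3 cleavage, with β-actin as loading control. NCI-H1703 stimulation used PDGF AA at 100 ng/mL.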

NCI-H1703 [3] = assay: Antiproliferative activity against human NCI-H1703 cells after 72 hrs in presence of PDGF-AA by CellTiter-Glo or CCK-8 assay; type: functional; settings: NCI-H1703, 72 h
Procedure, shortened: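 Cells in RPMI 1640 with 10% FBS at 37 °C, 5% CO2, seeded at 1–3 × 10^4 cells/mL with serial compound dilutions for 72 h. Viability read by CellTiter-Glo luminescence or CCK-8 absorbance (450/655 nm), normalized to DMSO control.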

[4] = system: Epidermal growth factor receptor (Homo sapiens), P00533 [UNDEFINED MUTATION]; assay: Binding affinity to human partial length EGFR L747-S752del/P753S mutant expressed in bacterial expression system assessed as residual binding level at 1 uM by Kinomescan method relative to control
Chain of Epidermal growth factor receptor (Homo sapiens), P00533 [UNDEFINED MUTATION] (P00533 whole entry, looked up, stated change not applied): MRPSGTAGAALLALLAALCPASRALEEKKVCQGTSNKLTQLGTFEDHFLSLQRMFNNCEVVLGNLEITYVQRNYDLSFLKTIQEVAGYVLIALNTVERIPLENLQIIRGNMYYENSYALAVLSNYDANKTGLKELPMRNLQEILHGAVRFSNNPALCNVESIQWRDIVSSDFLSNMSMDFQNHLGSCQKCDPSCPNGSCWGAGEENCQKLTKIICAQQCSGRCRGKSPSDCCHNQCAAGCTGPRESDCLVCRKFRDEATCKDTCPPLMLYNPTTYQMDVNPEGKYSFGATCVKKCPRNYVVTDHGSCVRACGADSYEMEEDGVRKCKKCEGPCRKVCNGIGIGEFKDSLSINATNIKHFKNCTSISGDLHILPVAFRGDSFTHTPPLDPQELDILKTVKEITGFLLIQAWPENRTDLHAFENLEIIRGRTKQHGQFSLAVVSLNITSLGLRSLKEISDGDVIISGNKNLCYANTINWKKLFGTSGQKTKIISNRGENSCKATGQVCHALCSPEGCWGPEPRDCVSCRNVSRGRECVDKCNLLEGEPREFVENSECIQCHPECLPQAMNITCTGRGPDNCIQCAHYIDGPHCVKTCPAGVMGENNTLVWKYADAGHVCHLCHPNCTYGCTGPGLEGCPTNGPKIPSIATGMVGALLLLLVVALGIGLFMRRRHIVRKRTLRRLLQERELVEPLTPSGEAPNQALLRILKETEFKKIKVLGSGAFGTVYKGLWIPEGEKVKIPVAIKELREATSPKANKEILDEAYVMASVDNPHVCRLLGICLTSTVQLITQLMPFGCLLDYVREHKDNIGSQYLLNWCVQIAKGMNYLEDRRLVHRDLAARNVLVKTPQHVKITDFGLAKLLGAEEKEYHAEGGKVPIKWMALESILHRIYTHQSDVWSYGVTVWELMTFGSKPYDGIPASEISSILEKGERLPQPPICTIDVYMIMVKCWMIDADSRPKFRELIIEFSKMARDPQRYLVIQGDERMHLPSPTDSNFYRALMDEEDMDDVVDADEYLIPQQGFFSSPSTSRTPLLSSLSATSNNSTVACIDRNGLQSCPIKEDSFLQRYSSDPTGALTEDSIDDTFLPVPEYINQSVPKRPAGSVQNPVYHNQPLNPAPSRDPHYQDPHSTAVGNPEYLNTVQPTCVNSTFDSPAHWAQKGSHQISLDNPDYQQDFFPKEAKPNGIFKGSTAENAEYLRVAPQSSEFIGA
Procedure, shortened: (§2)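 Kinome-wide single-concentration binding screen (KINOMEscan) at 1 μM against a panel of 468 purified kinases and mutants. Read-out is relative binding of each kinase compared with control. Selectivity across the panel was summarised as an S(10) score.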

[5] = molecular target: Testis-specific serine/threonine-protein kinase 3 (Homo sapiens) (UniProt Q96PN8); assay: Binding affinity to wild-type human full length TSSK3 (M1 to T268 residues) expressed in mammalian expression system assessed as residual binding level at 1 uM by Kinomescan method relative to control
Procedure, shortened: (§3)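 Single-concentration KINOMEscan (DiscoverX) binding screen at 1 μM against a panel of 468 purified kinases and mutants. The read-out is binding relative to control.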

[6] = molecular target: Dual specificity mitogen-activated protein kinase kinase 1 (Homo sapiens) (UniProt Q02750); assay: Binding affinity to wild-type human full length MEK1 (M1 to V393 residues) expressed in mammalian expression system assessed as residual binding level at 1 uM by Kinomescan method relative to control; procedure, shortened: as §3
[7] = molecular target: Mitotic checkpoint serine/threonine-protein kinase BUB1 (Homo sapiens) (UniProt O43683); assay: Binding affinity to wild-type human partial length BUB1 (Q724 to K1085 residues) expressed in mammalian expression system assessed as residual binding level at 1 uM by Kinomescan method relative to control
Chain of Mitotic checkpoint serine/threonine-protein kinase BUB1 (Homo sapiens) (O43683 whole entry, looked up, the tested form may be a part): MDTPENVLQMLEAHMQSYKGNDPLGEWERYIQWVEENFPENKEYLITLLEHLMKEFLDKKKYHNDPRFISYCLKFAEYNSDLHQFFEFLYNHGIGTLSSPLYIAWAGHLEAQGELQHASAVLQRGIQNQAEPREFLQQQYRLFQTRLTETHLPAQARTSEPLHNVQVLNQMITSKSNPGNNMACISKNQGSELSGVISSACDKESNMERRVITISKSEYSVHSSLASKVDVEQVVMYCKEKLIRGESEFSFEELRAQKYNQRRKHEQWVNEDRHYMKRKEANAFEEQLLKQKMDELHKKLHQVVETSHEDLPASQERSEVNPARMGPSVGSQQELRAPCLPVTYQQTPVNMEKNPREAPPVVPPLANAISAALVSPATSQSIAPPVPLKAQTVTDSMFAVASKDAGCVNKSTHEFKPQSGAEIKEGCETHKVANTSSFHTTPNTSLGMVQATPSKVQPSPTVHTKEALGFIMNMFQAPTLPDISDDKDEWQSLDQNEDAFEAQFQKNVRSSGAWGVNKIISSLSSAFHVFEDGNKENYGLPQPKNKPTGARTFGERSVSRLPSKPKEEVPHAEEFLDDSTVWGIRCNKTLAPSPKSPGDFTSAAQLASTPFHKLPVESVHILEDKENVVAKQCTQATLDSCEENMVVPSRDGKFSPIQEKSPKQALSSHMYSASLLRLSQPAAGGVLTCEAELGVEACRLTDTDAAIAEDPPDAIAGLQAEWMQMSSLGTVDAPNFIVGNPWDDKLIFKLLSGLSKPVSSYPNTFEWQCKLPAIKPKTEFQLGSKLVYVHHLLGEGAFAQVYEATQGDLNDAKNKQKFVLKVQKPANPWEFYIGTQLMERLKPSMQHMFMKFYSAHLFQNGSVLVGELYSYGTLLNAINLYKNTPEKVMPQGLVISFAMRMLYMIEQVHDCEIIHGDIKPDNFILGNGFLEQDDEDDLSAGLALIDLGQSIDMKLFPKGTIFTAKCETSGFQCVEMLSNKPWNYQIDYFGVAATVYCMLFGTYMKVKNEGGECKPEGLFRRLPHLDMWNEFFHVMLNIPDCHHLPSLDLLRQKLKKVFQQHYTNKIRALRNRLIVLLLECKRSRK

[8] = molecular target: Platelet-derived growth factor receptor alpha (Homo sapiens, UniProt P16234)
[9] = molecular target: RAC-alpha serine/threonine-protein kinase (Homo sapiens) (UniProt P31749); assay: Binding affinity to wild-type human partial length AKT1 expressed in bacterial expression system assessed as residual binding level at 1 uM by Kinomescan method relative to control; procedure, shortened: as §3
[10] = molecular target: Mitogen-activated protein kinase 6 (Homo sapiens) (UniProt Q16659); assay: Binding affinity to wild-type human partial length ERK3 (M1 to P413 residues) expressed in bacterial expression system assessed as residual binding level at 1 uM by Kinomescan method relative to control; procedure, shortened: as §1
[11] = molecular target: Interleukin-1 receptor-associated kinase 3 (Homo sapiens) (UniProt Q9Y616); assay: Binding affinity to wild-type human partial length IRAK3 (V147 to E596 residues) expressed in bacterial expression system assessed as residual binding level at 1 uM by Kinomescan method relative to control
[12] = molecular target: Mitogen-activated protein kinase kinase kinase 9 (Homo sapiens) (UniProt P80192); assay: Binding affinity to wild-type human partial length MLK1 (V88 to W426 residues) expressed in bacterial expression system assessed as residual binding level at 1 uM by Kinomescan method relative to control
[13] = molecular target: MAP/microtubule affinity-regulating kinase 4 (Homo sapiens) (UniProt Q96L34); assay: Binding affinity to wild-type human partial length MARK4 (K29 to G340 residues) expressed in bacterial expression system assessed as residual binding level at 1 uM by Kinomescan method relative to control
Chain of MAP/microtubule affinity-regulating kinase 4 (Homo sapiens) (Q96L34 whole entry, the tested form may be a part): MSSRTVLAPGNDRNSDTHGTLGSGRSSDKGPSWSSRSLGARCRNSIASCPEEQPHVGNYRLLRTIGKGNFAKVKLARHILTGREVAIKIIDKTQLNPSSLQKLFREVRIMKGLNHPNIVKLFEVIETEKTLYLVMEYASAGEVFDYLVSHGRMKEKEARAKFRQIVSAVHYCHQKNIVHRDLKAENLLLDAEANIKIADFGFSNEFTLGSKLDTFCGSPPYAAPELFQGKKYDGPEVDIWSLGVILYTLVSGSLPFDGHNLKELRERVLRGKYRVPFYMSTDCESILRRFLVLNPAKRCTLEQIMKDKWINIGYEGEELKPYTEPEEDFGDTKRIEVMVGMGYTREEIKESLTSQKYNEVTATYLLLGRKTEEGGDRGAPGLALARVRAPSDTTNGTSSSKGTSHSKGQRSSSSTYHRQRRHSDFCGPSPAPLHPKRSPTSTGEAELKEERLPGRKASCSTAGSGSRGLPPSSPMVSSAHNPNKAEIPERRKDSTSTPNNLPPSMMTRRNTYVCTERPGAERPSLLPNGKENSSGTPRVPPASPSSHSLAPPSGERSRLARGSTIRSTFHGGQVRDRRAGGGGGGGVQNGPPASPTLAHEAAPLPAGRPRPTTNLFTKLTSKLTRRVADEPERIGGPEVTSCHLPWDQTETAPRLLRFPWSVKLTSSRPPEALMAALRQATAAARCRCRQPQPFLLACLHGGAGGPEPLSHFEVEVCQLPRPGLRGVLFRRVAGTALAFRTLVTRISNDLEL

[14] = molecular target: Mitogen-activated protein kinase 7 (Homo sapiens) (UniProt Q13164); assay: Binding affinity to wild-type human partial length ERK5 (M1 to A409 residues) expressed in bacterial expression system assessed as residual binding level at 1 uM by Kinomescan method relative to control; procedure, shortened: as §1
[15] = molecular target: Mitogen-activated protein kinase 1 (Homo sapiens) (UniProt P28482); assay: Binding affinity to wild-type human full length ERK2 (M1 to S360 residues) expressed in bacterial expression system assessed as residual binding level at 1 uM by Kinomescan method relative to control
Procedure, shortened: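 KINOMEscan competition binding against 468 purified kinases/mutants, test compound at 1 µM; residual binding relative to control.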

[16] = system: Mast/stem cell growth factor receptor Kit (Homo sapiens), P10721 [V559D]; assay: Binding affinity to human partial length KIT V559D mutant (Y545 to D952 residues) expressed in bacterial expression system assessed as residual binding level at 1 uM by Kinomescan method relative to control; procedure, shortened: as §2
Chain of Mast/stem cell growth factor receptor Kit (Homo sapiens), P10721 [V559D] (P10721 whole entry V559D, the tested form may be a part): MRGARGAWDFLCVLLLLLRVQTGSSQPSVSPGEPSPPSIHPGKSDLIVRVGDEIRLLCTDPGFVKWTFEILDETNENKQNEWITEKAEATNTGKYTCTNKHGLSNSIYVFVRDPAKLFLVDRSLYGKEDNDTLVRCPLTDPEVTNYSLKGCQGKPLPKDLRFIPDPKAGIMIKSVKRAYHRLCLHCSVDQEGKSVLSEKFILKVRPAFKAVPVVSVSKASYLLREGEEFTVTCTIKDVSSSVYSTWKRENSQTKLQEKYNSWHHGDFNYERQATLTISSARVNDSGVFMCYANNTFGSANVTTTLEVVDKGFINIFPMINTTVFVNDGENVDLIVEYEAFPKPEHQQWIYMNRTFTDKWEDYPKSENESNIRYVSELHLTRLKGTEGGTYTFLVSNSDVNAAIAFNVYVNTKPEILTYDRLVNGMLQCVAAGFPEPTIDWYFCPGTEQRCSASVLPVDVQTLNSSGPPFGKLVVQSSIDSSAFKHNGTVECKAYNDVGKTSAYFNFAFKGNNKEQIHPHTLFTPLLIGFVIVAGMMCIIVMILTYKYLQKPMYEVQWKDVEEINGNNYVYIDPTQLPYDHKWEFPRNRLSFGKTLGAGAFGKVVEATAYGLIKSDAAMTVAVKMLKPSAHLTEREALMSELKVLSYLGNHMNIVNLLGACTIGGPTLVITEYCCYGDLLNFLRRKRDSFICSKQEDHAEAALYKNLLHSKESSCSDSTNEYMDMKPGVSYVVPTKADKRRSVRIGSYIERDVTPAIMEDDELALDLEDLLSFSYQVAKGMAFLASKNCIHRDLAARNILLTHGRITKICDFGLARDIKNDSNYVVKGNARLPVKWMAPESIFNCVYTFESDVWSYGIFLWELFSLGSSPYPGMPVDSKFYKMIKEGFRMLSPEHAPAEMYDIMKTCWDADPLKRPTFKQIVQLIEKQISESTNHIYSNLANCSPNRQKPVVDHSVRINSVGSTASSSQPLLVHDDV

[17] = molecular target: Mitogen-activated protein kinase 4 (Homo sapiens) (UniProt P31152); assay: Binding affinity to wild-type human partial length ERK4 (M1 to L365 residues) expressed in bacterial expression system assessed as residual binding level at 1 uM by Kinomescan method relative to control; procedure, shortened: as §1
[18] = system: Mast/stem cell growth factor receptor Kit (Homo sapiens), P10721 [D816V]; assay: Binding affinity to human partial length KIT D816V mutant (I571 to D952 residues) expressed in bacterial expression system assessed as residual binding level at 1 uM by Kinomescan method relative to control; procedure, shortened: as §2
Chain of Mast/stem cell growth factor receptor Kit (Homo sapiens), P10721 [D816V] (P10721 whole entry D816V, the tested form may be a part): as the sequence (P10721 whole entry V559D, the tested form may be a part) above, with D559V, D816V counted along it

[19] = molecular target: Membrane-associated tyrosine- and threonine-specific cdc2-inhibitory kinase (Homo sapiens) (UniProt Q99640); assay: Binding affinity to wild-type human partial length PKMYT1 (A88 to G366 residues) expressed in bacterial expression system assessed as residual binding level at 1 uM by Kinomescan method relative to control
Procedure, shortened: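 KINOMEscan competition binding against a panel of 468 purified kinases/mutants, compound tested at 1 μM; readout is relative binding activity versus control.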

[20] = system: Serine/threonine-protein kinase B-raf (Homo sapiens), P15056 [V600E]; assay: Binding affinity to human partial length BRAF V600E mutant (S429 to E741 residues) expressed in mammalian expression system assessed as residual binding level at 1 uM by Kinomescan method relative to control; procedure, shortened: as §2

Cc1ccc(NC(=O)c2ccc(CN(CCN(C)C)C(=O)c3cccnc3)cc2)cc1Nc1nccc(-c2cccnc2)n1
Activity [1]: 89% | Activity (NCI-H1703 [2]): Active | GI50 (NCI-H1703 [3]): 2.99 µM | Activity [4]: 96% | Activity [5]: 100% | Activity [6]: 97% | Activity [7]: 100% | GI50 [8]: 0.034 µM | Activity [9]: 95% | Activity [10]: 94% | Activity [11]: 100% | Activity [12]: 88% | Activity [13]: 90% | Activity [14]: 84% | Activity [15]: 83% | Activity [16]: 0.8% | Activity [17]: 89% | Activity [18]: 88% | Activity [19]: 84% | Activity [20]: 49%
